For orientation: pIC50 means −log10 of the IC50, conventionally taken in molar units. High values mean a small IC50, low ones a large IC50.

pIC50: −log10 of the molar value. The source made the active and inactive calls. The rule behind the calls is not given here.

For 5 compounds, IC50 and Activity results are on record in ChEMBL document CHEMBL1799990, “Triazole and dihydroimidazole alkaloids from the marine sediment-derived fungus Penicillium paneum SD-44” (J Nat Prod, 2011).

Experiment [1] concerns Bel-7402. As to the kind of experiment: Cytotoxicity against human Bel7402 cells. The experiment is classed as functional, cell-based.
Experiment [2] deals with A549. As to the kind of experiment: Cytotoxicity against human A549 cells. The experiment is classed as functional, cell-based.
Experiment [3] deals with SMMC-7721. The experiment in a line: Cytotoxicity against human SMMC7721 cells. It counts as functional, cell-based.
The nature of experiment [4]: Antifungal activity against Coniella diplodiella by disk diffusion method. It counts as functional. The essentials:
(§1)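 Disk diffusion assay against the five plant-pathogenic fungi, run alongside amphotericin B as the positive control.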
(A growth-free zone around the sample is the usual read-out of agar diffusion tests.)

The test system of experiment [5] is Escherichia coli. The experiment in a line: Antibacterial activity against Escherichia coli by disk diffusion method. The experiment is classed as functional, organism-based. An outline of the steps: (§2)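 Disk diffusion assay against the two bacteria, run alongside chloramphenicol as the positive control.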
Experiment [6] concerns Botryosphaeria berengeriana. The experiment in a line: Antifungal activity against Physalospora pyricola by disk diffusion method. It counts as functional, organism-based. An outline of the steps:
as §1

The test system of experiment [7] is Staphylococcus aureus. The experiment in a line: Antibacterial activity against Staphylococcus aureus by disk diffusion method. It counts as functional, organism-based. An outline of the steps: as §2
The subject of experiment [8] is Alternaria brassicae. The experiment in a line: Antifungal activity against Alternaria brassicae by disk diffusion method. It counts as functional. An outline of the steps: as §1
Experiment [9] relates to Fusarium oxysporum f. sp. vasinfectum. As to the kind of experiment: Antifungal activity against Fusarium oxysporum f. sp. vasinfectum by disk diffusion method. It counts as functional, organism-based. The essentials: as §1
Experiment [10] relates to Aspergillus niger. As to the kind of experiment: Antifungal activity against Aspergillus niger by disk diffusion method. The experiment is classed as functional, organism-based. An outline of the steps: as §1

On to `O=c1[nH]cc(F)c(=O)[nH]1` [FLUOROURACIL], for which the pIC50 is 4.66 in experiment [1], 4.86 in experiment [2] and 4.89 in experiment [3].
Consider `O=C1N[C@H]2[C@H](c3ccc(O)cc3)N=CN2c2ccccc21`, for which the result in experiment [4], in [5], in experiment [6], in experiment [7], in [8] and in experiment [9] was inactive. Further, the outcome in experiment [10] was inactive.
For `O=C(O)c1ccccc1-n1ncnc1Cc1ccc(O)cc1` [PENIPANOID A], the outcome in [4], in experiment [5], in [6], in experiment [7], in experiment [8] and in experiment [9] was inactive. Also, the outcome in [10] was inactive. The pIC50 in experiment [3] is 4.27.
In the case of `O=c1[nH]c(Cc2ccc(O)cc2)nc2ccccc12`, the result in [4], in experiment [5], in [6], in experiment [7], in [8] and in experiment [9] was inactive. Moreover, in [10], the outcome was inactive. The pIC50 was 4.70 in experiment [1] and 4.76 in experiment [2].
Regarding `O=C(c1ccc(O)cc1)c1nc2ccccc2c(=O)[nH]1`, the result in experiment [4], in experiment [5], in experiment [6], in experiment [7], in [8] and in [9] was inactive. In addition, the outcome in experiment [10] was inactive.
